Data set [1] deals with epimastigotes of Trypanosoma cruzi (Y strain). Nature of the data set: Activity against epimastigote stage. Conditions: CC50/IC50, murine macrophages vs epimastigotes. It counts as cell-based. The procedure, abridged: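 Y-strain epimastigotes, maintained in LIT + 10% FBS at 26 °C, seeded at 10^5/well with serial dilutions of test compound and 10% alamarBlue. After 3 days (exponential growth), fluorescence was read and dying parasites were confirmed by microscopy. IC50 came from nonlinear regression. CC50 came from the J774A.1 alamarBlue assay, and SI = CC50/IC50.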

Data set [2] in a line: Cytotoxicity on murine cells. It counts as cell-based. As to conditions: mouse, J774A.1 macrophages. The procedure, abridged: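 J774A.1 macrophages, maintained in DMEM + 10% FBS at 37 °C and 5% CO2, seeded at 10^4/well and left until fully adherent. Serial dilutions of test compound were then added in RPMI 1640 instead of DMEM, whose colour disturbs alamarBlue fluorescence. After 24 h at 37 °C and 5% CO2, alamarBlue fluorescence was read.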

Data set [3] relates to amastigote stage of T. cruzi. Briefly: Activity against amastigote stage. Conditions: CC50/IC50, murine macrophages vs amastigotes. It counts as cell-based, Trypanosoma cruzi.

Molecules are shown by their SMILES.

What is called CC50 is the concentration that lowers cell viability or growth by half. A lower CC50 goes with harm at low concentration. With `O=C(Cn1ccnc1[N+](=O)[O-])NCc1ccccc1` [BENZ, benznidazole], the “Selectivity index (SI) against epimastigote stage” value in data set [1] was determined as 57.8. Besides, in data set [2], the 50% cytotoxic concentration (CC50) at 24 h stood at 399.9 ± 1.4 µM. Besides, in data set [3], the “Selectivity index against amastigote stage” value amounted to 149.8.

Values taken from article PMC10276036 (International Journal for Parasitology: Drugs and Drug …, 2023).
